Measured values: ChEMBL document CHEMBL2417493, “Novel cycloalkylthiophene-imine derivatives bearing benzothiazole scaffold: synthesis, characterization and antiviral activity evaluation” (Bioorg Med Chem Lett, 2013)
Converted amounts (≈) assume the structure as drawn. The source made the active and inactive calls. The calls are words filed in the database; no cut-off is given here.

How the values were obtained:
[1] = Selectivity index, ratio of CC50 for human HepG2 cells to EC50 for Coxsackievirus B5 infected in human HepG2 cells; format: toxicity, cell-based; details: read-out: Ratio CC50/EC50
How it was run: (§1)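 Antiviral pairings were EV71 in RD cells, CVB5 in HepG2 cells and ADV7 in HeLa cells. Compounds were added […], and total infectivity was read by crystal violet staining. EC50 is the concentration that cut viral replication by 50%. CC50 came from MTT relative to 0.1% DMSO mock control. SI = CC50/EC50. Data are from three independent experiments.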

Enterovirus [2] = assay: Antiviral activity against Enterovirus 71 infected in human rhabdomyosarcoma cells assessed as inhibition of virus-induced cytopathogenicity after 48 hrs by crystal violet staining method; format: functional, organism-based; details: for EC50: Enterovirus, 71, 48 h
How it was run: (§2)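 Virus–cell pairings were EV71 in RD, CVB5 in HepG2, ADV7 in HeLa and influenza A H1N1 in MDCK. Compounds were added […], and total infectivity was read by crystal violet staining. EC50 is the concentration reducing viral replication by 50%. Values are mean SD of three independent experiments.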

[3] = Cytotoxicity against human rhabdomyosarcoma cells after 72 hrs by MTT assay; format: cell-based, Rhabdomyosarcoma cell
How it was run: (§3)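 MTT assay on RD (rhabdomyosarcoma), HepG2 and HeLa cell lines. CC50 is the concentration that cut cell viability by 50% relative to 0.1% DMSO-treated mock-control cells. Values are mean and SD of three independent experiments.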

[4] = Selectivity index, ratio of CC50 for human rhabdomyosarcoma cells to EC50 for Enterovirus 71 infected in human rhabdomyosarcoma cells; format: toxicity; details: read-out: Ratio CC50/EC50; how it was run: as §1
Influenza A virus [5] = assay: Antiviral activity against influenza A virus H1N1 infected in dog MDCK cells assessed as inhibition of virus-induced cytopathogenicity after 48 hrs by crystal violet staining method; format: functional, organism-based; how it was run: as §2
[6] = Cytotoxicity against human HeLa cells after 72 hrs by MTT assay; format: cell-based; how it was run: as §3
Enterovirus [7] = assay: Antiviral activity against Enterovirus 71 infected in human rhabdomyosarcoma cells assessed as inhibition of virus-induced cytopathogenicity at 16 ug/ml after 48 hrs by crystal violet staining method; format: functional; details: Enterovirus, 71, 48 h
How it was run: (§4)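 Single-concentration screen with these pairings: RD/EV71, HepG2/CVB5, HeLa/ADV7, MDCK/H1N1. Cells were infected and kept 48 h in the presence of compound at one fixed concentration; some EV71 tests used the lower level. Inhibition of virus proliferation was read by crystal violet staining.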

[8] = Cytotoxicity against human HepG2 cells after 72 hrs by MTT assay; format: cell-based; how it was run: as §3
Coxsackievirus B5 [9] = assay: Antiviral activity against Coxsackievirus B5 infected in human HepG2 cells assessed as inhibition of virus-induced cytopathogenicity after 48 hrs by crystal violet staining method; format: functional, organism-based; details: for EC50: Enterovirus B, HepG2, 48 h; how it was run: as §2
Influenza A virus [10] = assay: Antiviral activity against influenza A virus H1N1 infected in dog MDCK cells assessed as inhibition of virus-induced cytopathogenicity at 32 ug/ml after 48 hrs by crystal violet staining method; format: functional, organism-based; how it was run: as §4
unidentified adenovirus [11] = assay: Antiviral activity against Adenovirus type 7 infected in human HeLa cells assessed as inhibition of virus-induced cytopathogenicity after 48 hrs by crystal violet staining method; format: functional, organism-based; details: for EC50: unidentified adenovirus, type 7, HeLa, 48 h; how it was run: as §2
unidentified adenovirus [12] = assay: Antiviral activity against Adenovirus type 7 infected in human HeLa cells assessed as inhibition of virus-induced cytopathogenicity at 32 ug/ml after 48 hrs by crystal violet staining method; format: functional; details: for inhibition at 32 µg/mL: type 7, HeLa; how it was run: as §4
[13] = Selectivity index, ratio of CC50 for human HeLa cells to EC50 for Adenovirus type 7 infected in human HeLa cells; format: toxicity, cell-based; details: read-out: Ratio CC50/EC50; how it was run: as §1
Coxsackievirus B5 [14] = assay: Antiviral activity against Coxsackievirus B5 infected in human HepG2 cells assessed as inhibition of virus-induced cytopathogenicity at 32 ug/ml after 48 hrs by crystal violet staining method; format: functional; details: for inhibition at 32 µg/mL: Enterovirus B, HepG2, 48 h; how it was run: as §4
Enterovirus [15] = assay: Antiviral activity against Enterovirus 71 infected in human rhabdomyosarcoma cells assessed as inhibition of virus-induced cytopathogenicity at 32 ug/ml after 48 hrs by crystal violet staining method; format: functional; details: for inhibition at 32 µg/mL: Enterovirus, 71, 48 h; how it was run: as §4

SMILES | selectivity ratio [1] | inhibition (Enterovirus [2]) | EC50 (Enterovirus [2]) [µg/mL] | CC50 at 72 h [3] [µg/mL] | selectivity ratio [4] | inhibition (INH) (Influenza A virus [5]) [%] | CC50 at 72 h [6] [µg/mL] | CC50 at 72 h [8] [µg/mL] | inhibition (Coxsackievirus B5 [9]) | EC50 (Coxsackievirus B5 [9]) [µg/mL] | inhibition (Influenza A virus [10]) | inhibition (unidentified adenovirus [11]) | EC50 (unidentified adenovirus [11]) [µg/mL] | inhibition at 32 µg/mL (unidentified adenovirus [12]) [%] | selectivity ratio [13] | inhibition at 32 µg/mL (Coxsackievirus B5 [14]) [%] | inhibition (INH) (unidentified adenovirus [11]) [%] | other results
Fc1ccc(/C=N/c2sc3c(c2-c2nc4ccccc4s2)CCCC3)cc1 | 33.2 | Dose-dependent effect | 6.9 (≈ 17.6 µM) | 230 (≈ 586 µM) | 32.8 | <50 | 277 (≈ 705 µM) | 324 (≈ 826 µM) | Dose-dependent effect | 9.7 (≈ 24.7 µM) | Active | Dose-dependent effect | 21.1 (≈ 53.8 µM) | 60 | 13.1 | 60 |  | inhibition at 16 µg/mL (Enterovirus [7]): 60%
Nc1sc2c(c1-c1nc3cc(Cl)ccc3s1)CCCC2 | 26.7 | Dose-dependent effect | 1.3 (≈ 4.05 µM) | 43.5 (≈ 136 µM) | 33.7 | <50 | 107 (≈ 333 µM) | 93.7 (≈ 292 µM) | Dose-dependent effect | 3.5 (≈ 10.9 µM) |  | Dose-dependent effect | 5 (≈ 15.6 µM) |  | 20.9 |  |  | 
Oc1ccccc1/C=N/c1sc2c(c1-c1nc3ccccc3s1)CCC2 | 13.8 |  | 7.9 (≈ 21 µM) | 100 (≈ 266 µM) | 12.6 | <50 | 168 (≈ 446 µM) | 156 (≈ 414 µM) |  | 11.1 (≈ 29.5 µM) | Active |  | 17.4 (≈ 46.2 µM) | 60 | 9.6 | 60 |  | inhibition at 32 µg/mL (Enterovirus [15]): 50%
Oc1ccccc1/C=N/c1sc2c(c1-c1nc3ccccc3s1)CCCC2 | 20.8 | Dose-dependent effect | 2 (≈ 5.12 µM) | 42.4 (≈ 108 µM) | 20.3 | <50 | 122 (≈ 312 µM) | 114 (≈ 292 µM) | Dose-dependent effect | 5.4 (≈ 13.8 µM) | Active | Dose-dependent effect | 10.8 (≈ 27.7 µM) | 60 | 11.1 | 60 |  | inhibition at 16 µg/mL (Enterovirus [7]): 60%
C(=N\c1sc2c(c1-c1nc3ccccc3s1)CCCC2)/c1ccc2c(c1)OCO2 |  |  | 32.6 (≈ 77.9 µM) | 299 (≈ 714 µM) | 9.1 | <50 | 568 (≈ 1360 µM) | 329 (≈ 787 µM) |  |  | Active |  |  |  |  |  | <50 | inhibition (Enterovirus [15]): Active; inhibition (INH) (Coxsackievirus B5 [9]): <50%; inhibition (unidentified adenovirus [12]): Active; inhibition (Coxsackievirus B5 [14]): Active
C(=N\c1sc2c(c1-c1nc3ccccc3s1)CCCC2)/c1ccccc1 | 9.3 |  | 14.2 (≈ 37.9 µM) | 71.1 (≈ 190 µM) | 4.9 | <50 | 333 (≈ 890 µM) | 308 (≈ 821 µM) |  | 32.9 (≈ 87.8 µM) | Active |  | 12.5 (≈ 33.4 µM) | 60 | 26.5 | 60 |  | inhibition at 32 µg/mL (Enterovirus [15]): 60%
Nc1sc2c(c1-c1nc3cc(Cl)ccc3s1)CCC2 | 10.4 | Dose-dependent effect | 1.2 (≈ 3.91 µM) | 59.1 (≈ 193 µM) | 46.9 | <50 | 75.1 (≈ 245 µM) | 67.8 (≈ 221 µM) | Dose-dependent effect | 6.4 (≈ 20.9 µM) |  | Dose-dependent effect | 9.8 (≈ 31.9 µM) |  | 7.6 |  |  | 
Nc1sc2c(c1-c1nc3ccccc3s1)CCCC2 | 11.9 |  | 14.1 (≈ 49.2 µM) | 253 (≈ 883 µM) | 17.8 | <50 | 475 (≈ 1660 µM) | 163 (≈ 570 µM) |  | 14.5 (≈ 50.6 µM) |  |  |  |  |  |  | <50 | 
NC(=O)c1ncn([C@@H]2O[C@H](CO)[C@@H](O)[C@H]2O)n1 [RIBAVIRIN] | > 20 |  | 49.2 (≈ 201 µM) | > 500 | > 10 |  | > 500 | > 500 |  | 22.3 (≈ 91.3 µM) |  |  | 27.8 (≈ 114 µM) |  | > 15 |  |  | 
Oc1ccccc1/C=N/c1sc2c(c1-c1nc3cc(Cl)ccc3s1)CCC2 |  |  | 13.9 (≈ 33.8 µM) | 269 (≈ 655 µM) | 19.2 | <50 | 251 (≈ 610 µM) | 210 (≈ 511 µM) |  |  | Active |  |  |  |  |  | <50 | inhibition (Enterovirus [15]): Active; inhibition (INH) (Coxsackievirus B5 [9]): <50%; inhibition (unidentified adenovirus [12]): Active; inhibition (Coxsackievirus B5 [14]): Active
O=[N+]([O-])c1ccccc1/C=N/c1sc2c(c1-c1nc3ccccc3s1)CCCC2 | 35 |  |  | 255 (≈ 609 µM) |  | <50 | 369 (≈ 880 µM) | 393 (≈ 937 µM) |  | 11.2 (≈ 26.7 µM) | Active |  |  |  |  |  | <50 | inhibition (Enterovirus [15]): Active; inhibition (INH) (Enterovirus [2]): <50%; inhibition (unidentified adenovirus [12]): Active; inhibition (Coxsackievirus B5 [14]): Active
